Test results: paper PMC7965737 (Bioconjugate chemistry, 2019)
Counter-ions that a name gives are not always drawn.

Experiments:
[1] = system: MDA-MB-468; test: MTT cytotoxicity assay, MDA-MB-468; assay type: cell-based, Human; details: MDA-MB-468 breast cancer cell line, serum-free media, 48 h
Method in brief: (§1)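 Cells were seeded at 5×10^3 per well in complete medium. The next day the medium was replaced with serum-free medium containing test compound (0–100 μM) or free doxorubicin (positive control), with untreated cells in serum-free medium as negative control, for 48 h at 37 °C, 5% CO2. MTT (5 mg/mL solution) was then added for 2 h. Formazan was dissolved in 4 mM HCl/0.1% NP40/2-propanol (1:1:1) and read at 570 nm. Viability was taken relative to untreated cells, in triplicate, with the experiment repeated once. IC50 came from a nonlinear fit of normalized data against log concentration.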

[2] = system: MCF-10A; test: MTT cytotoxicity assay, MCF-10A; assay type: cell-based, Human; details: non-cancerous cell line MCF-10A, serum-free media, 48 h
Method in brief: as §1

SMILES: COc1cccc2c1C(=O)c1c(O)c3c(c(O)c1C2=O)C[C@@](O)(C(=O)CO)C[C@@H]3O[C@H]1C[C@H](N)[C@H](O)[C@H](C)O1 [Dox, Doxorubicin hydrochloride]
- IC50 [1]: 350 nM
- IC50 [2]: 240 nM
